pIC50: −log10 of the molar value.
What was measured:
A549 cells [1] = assay: Cell cytotoxicity; assay type: cell-based; conditions: Homo sapiens, A549, 72 h, read-out: IC50 (±St. Dev.) Light
Outline: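 A549 cells were exposed to test compound and viability was read 72 h after treatment. Dark samples were protected from light. IC50 was taken from dose–response curves, n = 3.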

[2] = cited from earlier work
A549 cells [3] = assay: Seahorse Glycolytic Rate Test; assay type: cell-based; conditions: irradiation with red light 660 nm
Outline: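 A549 cells were incubated 1 h with test compound, kept dark or irradiated. Irradiation used indigo 450 nm light (485 mW cm^-2) or red 660 nm light (16 mW cm^-2). Concentrations were chosen from light/dark cytotoxicity to keep cells viable. Glycolysis was blocked by 2-deoxyglucose injection, then non-glycolytic acidification was measured. Mitochondrial acidification was also read out.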

A549 cells [4] = assay: Seahorse MitoStress Test; assay type: cell-based; conditions: for Lowest concentration for inhibition of OCR, Dark: 1 h incubation, no irradiation
Outline: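 OCR/ECAR were measured by extracellular flux with sequential oligomycin, FCCP, then rotenone/antimycin A. Basal, maximal and non-mitochondrial respiration were derived. OCR IC50 was taken from maximal respiration. The phenotype map plots basal versus stressed states.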

SMILES | pIC50 (A549 cells [1]) | log P [2] | Concentration with PER showing no glycolytic activity (A549 cells [3]) | Cellular respiration in the absence of light (A549 cells [4]; A549 cells, 1 h, dark, Fig. 3A and C) | Lowest concentration for inhibition of OCR, Dark (A549 cells [4]; A549 cells) | Cellular respiration following irradiation (A549 cells [4]; A549 cells, indigo light for 3, red light (660 nm) for HPPH, Fig. 3B and D) | Fold lower than the IC50 for cytotoxicity (quiescent phenotype concentration) (A549 cells [4]; A549 cells, red light) | Concentration inducing the quiescent phenotype (A549 cells [4]; A549 cells, red light, Fig. S10) | pIC50 (A549 cells [4]; Homo sapiens, A549, read-out: OCR IC50 (from maximal respiration dose-response))
CCCCCCOC(C)c1c(C)c2cc3nc(c4c5[nH]c(cc6nc(cc1[nH]2)C(C)=C6CC)c(C)c5C(=O)C4)[C@@H](CCC(=O)O)[C@@H]3C (stereo partly shown) [HPPH, 2-(1-hexyloxyethyl)-2-devinylpyropheophorbide-a] | 5.43 | ~6.0 | 10 µM | unaffected | 3 µM | marked concentration-dependent decrease | 10 fold | 0.37 µM | 5.92
N.N.[Cl][Pt][Cl] [Cisplatin] |  |  |  |  | >20 µM |  |  |  | 
